According to ChEMBL document CHEMBL4689842, “EUbOPEN Chemogenomics Library wave 1” (2021):
Where “and” joins values, the source holds several entries; their conditions need not be identical. Equal values may be shown once.

Experiments:
Type in all cases: toxicity, cell-based
U2OS [1] = assay: Multiplex assay against U2OS; conditions: human, 24 h, 1 µM, compound concentration 1 uM
Procedure, shortened: (§1)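 Tubulin, mitochondrial-mass and membrane-permeability phenotypes are per cents of healthy-nucleus cells. Cells were gated by CellPathfinder machine learning into Hoechst high-intensity objects or normal cells, normal cells into healthy, pyknosed or fragmented nuclei, and pyknosed cells into mitotic or apoptotic. Before that, live cells stained at seeding with Hoechst33342, BioTracker Green Microtubule Cytoskeleton Dye, MitoTracker Red and Annexin V Alexa Fluor 680 were imaged on a CQ1 microscope at 37°C and 5% CO2 after compound addition.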

U2OS [2] = assay: Incucyte cell viability with U2OS; conditions: human, 10 µM, compound concentration 10 uM; note: filed as whole numbers so only -1 and 0 and 1 occur
Fibroblast = assay: Multiplex assay against human fibroblast; conditions: 1 µM, compound concentration 1 uM; procedure, shortened: as §1
HEK-293T = assay: Incucyte cell viability with HEK293T; conditions: human, 10 µM, compound concentration 10 uM; note: filed as whole numbers so only -1 and 0 and 1 occur
[3] = 6 h, replicate number 1, timepoint 6 hours
[4] = 12 h, replicate number 1, timepoint 12 hours
[5] = 18 h, replicate number 1, timepoint 18 hours
[6] = 24 h, replicate number 1, timepoint 24 hours

CC[C@@H]1C(=O)N(C)c2cnc(Nc3ccc(C(=O)N[C@H]4CC[C@H](N5CCN(CC6CC6)CC5)CC4)cc3OC)nc2N1C(C)C [VOLASERTIB]
Population Hoechst High Intensity Objects (%) (U2OS [1]; replicate 1): 5% | Population Membrane Permeable-Phenotype (%) (U2OS [1]; replicate 1): 28% and 82% | Population Mitochondria Different-Phenotype (%) (U2OS [1]; replicate 1): 38% and 96% | Population Mitotic Cells (%) (U2OS [1]; replicate 1): 33% and 22% | Population Normal (%) (U2OS [1]; replicate 1): 94% | Population Pyknosed Nuclei (%) (U2OS [1]; replicate 1): 14% and 23% | Population Tubulin-Different-Phenotype (%) (U2OS [1]; replicate 1): 78% | Total Cell Count (U2OS [1]; replicate 1): 159 and 158 | Population Apoptotic (%) (U2OS [1]; replicate 2): 65% and 61% | Population Fragmented Nuclei (%) (U2OS [1]; replicate 2): 18% and 15% | Population Healthy Nuclei (%) (U2OS [1]; replicate 2): 48% and 67% | Population Hoechst High Intensity Objects (%) (U2OS [1]; replicate 2): 10% and 12% | Population Membrane Permeable-Phenotype (%) (U2OS [1]; replicate 2): 86% | Population Mitochondria Different-Phenotype (%) (U2OS [1]; replicate 2): 100% and 57% | Population Mitotic Cells (%) (U2OS [1]; replicate 2): 34% and 38% | Population Normal (%) (U2OS [1]; replicate 2): 89% and 87% | Population Pyknosed Nuclei (%) (U2OS [1]; replicate 2): 32% and 17% | Population Tubulin-Different-Phenotype (%) (U2OS [1]; replicate 2): 100% and 71% | Total Cell Count (U2OS [1]; replicate 2): 83 and 123 | Growth Rate (U2OS [2]; 0 h, replicate number 2, timepoint 0 hours): 0 | Growth Rate (U2OS [2]; [3]): 1 | Growth Rate (U2OS [2]; [4]): 0 | Growth Rate (U2OS [2]; 12 h, replicate number 2, timepoint 12 hours): 1 | Growth Rate (U2OS [2]; [5]): 0 | Growth Rate (U2OS [2]; [6]): 0 | Population Apoptotic (%) (Fibroblast; 12 h, replicate 1): 76% and 71% | Population Fragmented Nuclei (%) (Fibroblast; 12 h, replicate 1): 43% and 28% | Population Healthy Nuclei (%) (Fibroblast; 12 h, replicate 1): 42% and 54% | Population Hoechst High Intensity Objects (%) (Fibroblast; 12 h, replicate 1): 14% and 22% | Population Membrane Permeable-Phenotype (%) (Fibroblast; 12 h, replicate 1): 9% and 7% | Population Mitochondria Different-Phenotype (%) (Fibroblast; 12 h, replicate 1): 6% and 11% | Population Mitotic Cells (%) (Fibroblast; 12 h, replicate 1): 24% and 28% | Population Normal (%) (Fibroblast; 12 h, replicate 1): 85% and 77% | Population Pyknosed Nuclei (%) (Fibroblast; 12 h, replicate 1): 13% and 16% | Total Cell Count (Fibroblast; 12 h, replicate 1): 213 and 342 | Population Apoptotic (%) (Fibroblast; 12 h, replicate 2): 53% and 50% | Population Fragmented Nuclei (%) (Fibroblast; 12 h, replicate 2): 48% and 67% | Population Healthy Nuclei (%) (Fibroblast; 12 h, replicate 2): 32% and 24% | Population Hoechst High Intensity Objects (%) (Fibroblast; 12 h, replicate 2): 36% and 43% | Population Membrane Permeable-Phenotype (%) (Fibroblast; 12 h, replicate 2): 17% and 16% | Population Mitochondria Different-Phenotype (%) (Fibroblast; 12 h, replicate 2): 26% and 33% | Population Mitotic Cells (%) (Fibroblast; 12 h, replicate 2): 46% and 50% | Population Normal (%) (Fibroblast; 12 h, replicate 2): 63% and 56% | Population Pyknosed Nuclei (%) (Fibroblast; 12 h, replicate 2): 18% and 8% | Population Tubulin-Different-Phenotype (%) (Fibroblast; 12 h, replicate 2): 78% and 58% | Total Cell Count (Fibroblast; 12 h, replicate 2): 111 and 87 | Population Apoptotic (%) (Fibroblast; 24 h, replicate 1): 84% and 80% | Population Fragmented Nuclei (%) (Fibroblast; 24 h, replicate 1): 23% and 37% | Population Healthy Nuclei (%) (Fibroblast; 24 h, replicate 1): 52% and 50% | Population Hoechst High Intensity Objects (%) (Fibroblast; 24 h, replicate 1): 31% and 16% | Population Membrane Permeable-Phenotype (%) (Fibroblast; 24 h, replicate 1): 7% | Population Mitotic Cells (%) (Fibroblast; 24 h, replicate 1): 15% and 19% | Population Normal (%) (Fibroblast; 24 h, replicate 1): 68% and 83% | Population Pyknosed Nuclei (%) (Fibroblast; 24 h, replicate 1): 24% and 11% | Total Cell Count (Fibroblast; 24 h, replicate 1): 319 and 221 | Population Apoptotic (%) (Fibroblast; 24 h, replicate 2): 100% and 64% | Population Fragmented Nuclei (%) (Fibroblast; 24 h, replicate 2): 62% and 44% | Population Healthy Nuclei (%) (Fibroblast; 24 h, replicate 2): 36% and 33% | Population Hoechst High Intensity Objects (%) (Fibroblast; 24 h, replicate 2): 38% | Population Membrane Permeable-Phenotype (%) (Fibroblast; 24 h, replicate 2): 5% and 13% | Population Mitochondria Different-Phenotype (%) (Fibroblast; 24 h, replicate 2): 22% and 45% | Population Normal (%) (Fibroblast; 24 h, replicate 2): 61% | Population Tubulin-Different-Phenotype (%) (Fibroblast; 24 h, replicate 2): 27% and 72% | Total Cell Count (Fibroblast; 24 h, replicate 2): 81 and 106 | Growth Rate (HEK-293T; 0 h, replicate number 1, timepoint 0 hours): 0 | Growth Rate (HEK-293T; [3]): 0 | Growth Rate (HEK-293T; [4]): 0 | Growth Rate (HEK-293T; [5]): 0 | Growth Rate (HEK-293T; [6]): 0
